T cruzi growth-1 – inhibitors of T. cruzi proliferation. T. cruzi beta-gal in NIH3T3, GalScreen luminescence, 90 h. 77,000 compounds, 5.9% hits. inhibition, % at 8.34 µM. AID 624255;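 active = mean inhibition above about 93%, with at least 55% of replicates each passing it, limit read from the data, passing the limit was not always enough; inconclusive = only one of those two conditions holds; inactive = neither condition holds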
KDM4C inh – inhibitors of human demethylase GASC-1 KDM4C; Q9H3R0; GST-KDM4C 2-372, H3K9me3 peptide, LANCE TR-FRET; inhibition, % at 12.5 µM; 96,000 compounds, 0.15% hits;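 active = mean replicate inhibition above about 25%, with at least 55% of replicates also reaching it, limit read from the data, passing the limit was not always enough; inconclusive = only one of those two conditions met; inactive = neither condition met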
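material = GST-tagged GASC-1 (JMJD2C) catalytic fragment, aa 2-372 | amount = enzyme final amount 10 nM | medium = HEPES buffer, pH 7.5, plus ascorbate | also added = H3K9me3 peptide substrate, Fe(II), 2-oxoglutarate | dosing = single dose | times = 30 min demethylation and 1 h detection at room temperature | detection = LANCE TR-FRET | read-out basis = Fall in 671/618 emission ratio as inhibition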
IDH1 mut inh – blocks human IDH1 R132H reductase activity; diaphorase/resazurin fluorescence, 60 min; inhibition, % at 10 µM; 70,000 compounds, 0.18% hits; O75874; AID 624101; in the data active = inhibition above about 34%; inconclusive = no clear call, values can overlap the other calls; inactive = below about 11%
Target sequence (O75874 whole entry R132H): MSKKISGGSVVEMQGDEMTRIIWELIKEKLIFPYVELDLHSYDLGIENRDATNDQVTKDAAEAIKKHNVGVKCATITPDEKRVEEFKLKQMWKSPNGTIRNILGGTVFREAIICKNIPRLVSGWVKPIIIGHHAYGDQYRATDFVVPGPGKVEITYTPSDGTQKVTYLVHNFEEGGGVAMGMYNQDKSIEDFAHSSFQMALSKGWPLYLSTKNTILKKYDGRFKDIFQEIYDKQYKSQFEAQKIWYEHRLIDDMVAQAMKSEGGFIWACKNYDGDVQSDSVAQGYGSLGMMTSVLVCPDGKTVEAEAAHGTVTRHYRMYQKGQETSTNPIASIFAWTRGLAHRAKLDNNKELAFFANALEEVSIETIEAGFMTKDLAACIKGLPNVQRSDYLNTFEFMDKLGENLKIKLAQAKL
Pf Dd2 inh – inhibitors of Plasmodium falciparum Dd2 growth; P. falciparum Dd2 growth, SYBR Green, 72 h; stronger effect = lower value; activity change, % at 10 µM; 94,000 compounds, 2.3% hits; AID 1159554; in the data active = activity change below about -80%; inconclusive = no clear call, values can overlap the other calls
T cruzi growth-2 – Trypanosoma cruzi proliferation inhibition; shares compounds with T cruzi growth-1; T. cruzi beta-gal in NIH3T3, GalScreen luminescence, 90 h; inhibition, % at 8.35 µM; 5,600 compounds, 72% hits; AID 651739;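 active = mean replicate inhibition above about 95% and at least 55% of replicates individually reaching it, limit read from the data; inconclusive = only one of the two criteria is met; inactive = neither criterion is met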
T cruzi growth-3 – inhibitors of T. cruzi proliferation. AID 651740. inhibition, % at 2.09 µM. 5,600 compounds, 21% hits. T. cruzi beta-gal in NIH3T3, GalScreen luminescence, 90 h. shares compounds with T cruzi growth-1;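 active = mean inhibition above about 95%, with at least 55% of replicates also reaching it, limit read from the data; inconclusive = meets just one of the two conditions; inactive = meets neither condition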
3T3 cytotox – kills mouse NIH/3T3 fibroblasts; NIH/3T3 viability, CellTiter-Glo ATP luminescence, 90 h; cytotoxicity (signal decrease), % at 8.35 µM; shares compounds with T cruzi growth-1; 5,600 compounds, 14% hits;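 active = mean signal decrease across replicates above about 35% based on untreated-well scatter, with enough replicates individually passing, limit read from the data; inconclusive = no rule stated though some were filed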
3T3 cytotox 2 – kills mouse NIH/3T3 fibroblasts; shares compounds with T cruzi growth-1; inhibition, % at 24.9 µM; NIH/3T3 viability, CellTiter-Glo ATP luminescence, 90 h; 5,600 compounds, 56% hits;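 active = mean loss of cell viability signal at or above a set limit, and enough replicates individually reaching it; inconclusive = meets only the mean limit or only the replicate share; inactive = meets neither condition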
A number is an active result; 0 = inactive; ? = inconclusive; - = no result given. The list is not random: actives were taken first. Their share in the collection is about 5.9%.

SMILES	T cruzi growth-1	KDM4C inh	IDH1 mut inh	Pf Dd2 inh	T cruzi growth-2	T cruzi growth-3	3T3 cytotox	3T3 cytotox 2
COc1ccc(S(=O)(=O)Nc2ccc3c(c2)C(=O)N([C@H](C)CO)C[C@H](C)[C@H](CN(C)Cc2ccc4c(c2)OCO4)OCCCC[C@H](C)O3)cc1	?	0	-	0	103	?	0	105
CC(C)CC#Cc1ccc2c(c1)O[C@@H](CN(C)C(=O)c1ccccc1F)[C@H](C)CN([C@@H](C)CO)S2(=O)=O	105	0	0	-82	106	106	?	106
Cc1c(Cl)cccc1NC(=O)CSc1nnc(-c2ccc([N+](=O)[O-])cc2)n1C	-	-	0	-	-	-	-	-
O=C(CC1Sc2ccc(Cl)cc2NC1=O)Nc1ccc([N+](=O)[O-])cc1 (stereo not given)	-	-	0	-	-	-	-	-
C[C@@H]1CCCCO[C@@H](CN(C)C(=O)Nc2cccc3ccccc23)[C@H](C)CN([C@@H](C)CO)C(=O)c2cc(NS(=O)(=O)c3ccc(F)cc3)ccc2O1	104.7	0	-	0	101.2	0	0	0
COc1ccccc1C#Cc1ccc([C@@H]2[C@@H](C#N)N(C(=O)C3CC3)[C@H]2CO)cc1	99	0	-	0	108	0	0	34
COc1ccc(-c2ccc3c(c2)[C@H]2[C@H](CCN2C(=O)Cc2ccncc2)[C@H](CO)N3)cc1	0	0	-	0	-	-	-	-
C[C@@H]1CCCCO[C@@H](CN(C)CC2CC2)[C@H](C)CN([C@@H](C)CO)C(=O)c2cc(NC(=O)Nc3ccc(F)cc3)ccc2O1	102.7	0	0	0	0	0	0	0
Cc1ccc(S(=O)(=O)Nc2ccc3c(c2)C(=O)N([C@@H](C)CO)C[C@H](C)[C@@H](CN(C)Cc2ccc4c(c2)OCO4)OCCCC[C@@H](C)O3)cc1	98	0	-	-81	102	0	0	105
OC[C@@H]1[C@H](c2ccc(C3=CCCC3)cc2)[C@H]2CN(Cc3cncnc3)CCCCN12	?	0	-	0	0	0	0	45.8
O=C(NCCCN1CCOCC1)C1CC(c2cccc(Br)c2)=NO1 (stereo not given)	-	-	0	-	-	-	-	-
CO[C@H]1CN(C)C(=O)c2cc(NC(=O)NC(C)C)ccc2OC[C@H](C)N(Cc2ccccn2)C[C@H]1C	106	0	0	0	0	0	0	0
Cc1cccc(S(=O)(=O)N2CCCCN3[C@@H](CO)[C@H](c4ccc(-c5ccncc5)cc4)[C@@H]3C2)c1	98	0	-	0	107	0	0	46
O=C(CN1CCOCC1)N1CCCCN2[C@H](C1)[C@@H](c1ccc(C#Cc3ccccc3)cc1)[C@@H]2CO	111.7	0	-	0	107.1	0	0	101.3
Cc1ccccc1S(=O)(=O)N(C)C[C@H]1OCc2ccccc2-c2c(n(C)c3ccccc23)C(=O)N([C@H](C)CO)C[C@@H]1C	?	0	-	0	96	0	0	24
C[C@H](CO)N1C[C@H](C)[C@@H](CN(C)C(=O)Nc2ccc(C(F)(F)F)cc2)Oc2c(NC(=O)c3ccc(-c4nccs4)cc3)cccc2C1=O	0	0	-	0	-	-	-	-
C[C@H]1CN([C@@H](C)CO)S(=O)(=O)c2ccc(C3=CCCCC3)cc2O[C@H]1CN(C)C(=O)C1CCCCC1	123	0	-	0	104	0	0	107
Cc1noc(C)c1S(=O)(=O)N(C)C[C@H]1OCCCC[C@H](C)Oc2ccc(NC(=O)Nc3ccc4c(c3)OCO4)cc2C(=O)N([C@H](C)CO)C[C@@H]1C	0	0	0	0	-	-	-	-
CC(C)C#Cc1ccc([C@@H]2[C@H](C#N)N(C(=O)c3cccc(F)c3)[C@H]2CO)cc1	?	0	-	0	0	106	0	78
COc1ccc(S(=O)(=O)N(C)C[C@H]2Oc3c(NC(=O)Nc4cccc5ccccc45)cccc3C(=O)N([C@H](C)CO)C[C@H]2C)cc1	128	0	0	-83	0	0	0	29
CN(C)CC(=O)N1CCCCN2[C@H](C1)[C@@H](c1ccc(-c3cccnc3)cc1)[C@@H]2CO	0	0	-	0	-	-	-	-
CC(Oc1ccc(C(=O)NC2CCCCC2)cc1)C(=O)Nc1ccccc1C(F)(F)F (stereo not given)	-	-	0	-	-	-	-	-
